Reference: ChEMBL document CHEMBL3392987, “Novel synthetic coumarins that targets NF-κB in Hepatocellular carcinoma” (Bioorg Med Chem Lett, 2015)
Each block holds one compound with its values, some of them ahead of it. The source made the active and inactive calls. The calls are words filed in the database; no cut-off is given here.

Legend:
HepG2 [1] = experiment: Cytotoxicity against human HepG2 cells after 24 to 72 hrs by MTT assay; type: functional, cell-based
Method in brief: (§1)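 HepG2 cells plated in triplicate and treated with a range of compound concentrations. MTT assay run after 24, 48 and 72 h. Data given as mean ± SD of triplicates, with p <0.05 flagged.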

[2] = biological target: T1, Nuclear factor NF-kappa-B complex (Homo sapiens) (UniProt Q00653+P19838+Q04206); experiment: Inhibition of NF-kappaB in human HepG2 cell extract assessed as reduction in C-Myc expression at 50 uM after 12 to 48 hrs by Western blotting; type: cell-based
T1 sequence (P19838 whole entry, looked up): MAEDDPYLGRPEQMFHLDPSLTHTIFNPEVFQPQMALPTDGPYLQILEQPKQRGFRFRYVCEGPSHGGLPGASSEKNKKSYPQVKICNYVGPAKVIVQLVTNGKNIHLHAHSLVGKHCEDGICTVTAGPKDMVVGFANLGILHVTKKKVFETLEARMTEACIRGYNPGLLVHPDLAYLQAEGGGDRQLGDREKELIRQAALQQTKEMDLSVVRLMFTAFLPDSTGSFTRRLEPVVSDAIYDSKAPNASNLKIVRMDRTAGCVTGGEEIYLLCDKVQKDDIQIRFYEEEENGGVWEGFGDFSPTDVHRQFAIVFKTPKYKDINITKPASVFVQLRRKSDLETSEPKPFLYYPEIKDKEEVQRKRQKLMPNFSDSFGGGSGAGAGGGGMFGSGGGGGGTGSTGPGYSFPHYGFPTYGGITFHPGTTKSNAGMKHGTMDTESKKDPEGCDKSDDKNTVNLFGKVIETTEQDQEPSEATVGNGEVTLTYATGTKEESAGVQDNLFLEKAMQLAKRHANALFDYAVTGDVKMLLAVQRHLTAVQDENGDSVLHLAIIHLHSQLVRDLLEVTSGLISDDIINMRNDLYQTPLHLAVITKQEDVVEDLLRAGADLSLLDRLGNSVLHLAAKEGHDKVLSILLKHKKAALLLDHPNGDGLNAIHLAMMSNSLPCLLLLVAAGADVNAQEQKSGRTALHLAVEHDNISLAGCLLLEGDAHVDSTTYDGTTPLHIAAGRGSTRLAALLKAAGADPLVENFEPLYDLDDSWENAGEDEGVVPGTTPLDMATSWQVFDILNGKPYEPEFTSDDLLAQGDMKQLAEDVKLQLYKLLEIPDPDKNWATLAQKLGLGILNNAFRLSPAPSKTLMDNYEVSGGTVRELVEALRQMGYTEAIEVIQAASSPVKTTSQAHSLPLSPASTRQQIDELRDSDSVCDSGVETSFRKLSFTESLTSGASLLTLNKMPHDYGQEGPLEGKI
T1 sequence (Q00653 whole entry, looked up): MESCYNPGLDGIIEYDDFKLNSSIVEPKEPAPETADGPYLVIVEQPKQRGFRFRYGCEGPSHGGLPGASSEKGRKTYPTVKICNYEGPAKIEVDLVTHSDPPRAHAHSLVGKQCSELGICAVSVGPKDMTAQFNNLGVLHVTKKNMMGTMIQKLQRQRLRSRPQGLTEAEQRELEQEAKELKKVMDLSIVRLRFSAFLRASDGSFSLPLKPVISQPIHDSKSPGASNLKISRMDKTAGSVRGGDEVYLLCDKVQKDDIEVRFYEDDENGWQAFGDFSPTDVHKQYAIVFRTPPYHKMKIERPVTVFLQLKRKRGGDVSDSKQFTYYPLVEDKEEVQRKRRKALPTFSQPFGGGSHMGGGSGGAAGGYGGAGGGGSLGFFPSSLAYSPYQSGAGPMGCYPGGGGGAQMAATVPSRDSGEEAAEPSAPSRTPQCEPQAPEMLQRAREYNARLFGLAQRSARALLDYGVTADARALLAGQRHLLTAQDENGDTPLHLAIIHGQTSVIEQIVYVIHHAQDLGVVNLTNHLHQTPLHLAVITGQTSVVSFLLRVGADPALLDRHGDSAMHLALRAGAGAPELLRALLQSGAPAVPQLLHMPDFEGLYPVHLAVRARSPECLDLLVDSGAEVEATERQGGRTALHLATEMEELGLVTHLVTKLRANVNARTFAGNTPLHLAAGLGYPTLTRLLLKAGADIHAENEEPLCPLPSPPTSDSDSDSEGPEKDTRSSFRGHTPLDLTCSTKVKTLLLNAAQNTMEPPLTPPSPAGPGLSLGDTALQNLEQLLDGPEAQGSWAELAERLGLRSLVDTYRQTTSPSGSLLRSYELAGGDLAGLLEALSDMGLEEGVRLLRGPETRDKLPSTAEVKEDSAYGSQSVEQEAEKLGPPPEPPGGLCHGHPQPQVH
T1 sequence (Q04206 whole entry, looked up): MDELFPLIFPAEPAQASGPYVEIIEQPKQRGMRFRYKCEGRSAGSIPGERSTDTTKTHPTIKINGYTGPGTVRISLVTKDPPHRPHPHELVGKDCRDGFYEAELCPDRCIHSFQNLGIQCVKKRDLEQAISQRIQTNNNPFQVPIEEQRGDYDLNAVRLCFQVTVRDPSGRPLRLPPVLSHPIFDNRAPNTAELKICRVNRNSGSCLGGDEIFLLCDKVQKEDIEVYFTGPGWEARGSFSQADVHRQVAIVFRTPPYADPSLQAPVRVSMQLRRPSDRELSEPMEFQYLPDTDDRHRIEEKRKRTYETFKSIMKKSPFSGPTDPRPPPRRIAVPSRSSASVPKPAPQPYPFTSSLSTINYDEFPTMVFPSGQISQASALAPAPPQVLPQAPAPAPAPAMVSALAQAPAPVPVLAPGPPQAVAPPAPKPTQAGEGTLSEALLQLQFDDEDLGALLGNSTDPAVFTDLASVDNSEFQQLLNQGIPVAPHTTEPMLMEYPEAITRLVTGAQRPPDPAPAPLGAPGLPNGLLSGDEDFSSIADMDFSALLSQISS
Method in brief: (§2)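 HepG2 cells treated with 50 µM compound over a time course. Whole-cell extract (30 µg protein) resolved on 10% SDS–PAGE; membrane cut by molecular weight and probed for cyclin D1, Bcl-2, survivin or C-Myc. Blots stripped and reprobed for β-actin as loading control. Representative of two independent experiments.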

[3] = biological target: T1, Nuclear factor NF-kappa-B complex (Homo sapiens); experiment: Inhibition of NF-kappaB DNA binding activity in human HepG2 cell nuclear extract at 50 uM by ELISA-based DNA binding assay; type: protein-complex assay; settings: TDE = time-dependent effect
Method in brief: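 HepG2 cells treated with 50 µM compound over a time course, then nuclear extracts prepared. Extract protein (5 µg) tested in an ELISA-based TransAM NF-κB DNA-binding kit. Representative of two independent experiments.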

[4] = biological target: T1, Nuclear factor NF-kappa-B complex (Homo sapiens); experiment: Inhibition of NF-kappaB in human HepG2 cell extract assessed as reduction in cyclin D1 expression at 50 uM after 12 to 48 hrs by Western blotting; type: cell-based; method in brief: as §2
PLC-PRF-5 = experiment: Cytotoxicity against human PLC/PRF/5 cells by MTT assay; type: functional, cell-based
[5] = biological target: T1, Nuclear factor NF-kappa-B complex (Homo sapiens); experiment: Inhibition of NF-kappaB in human HepG2 cell extract assessed as reduction in survivin expression at 50 uM after 12 to 48 hrs by Western blotting; type: cell-based; method in brief: as §2
[6] = Cytotoxicity against human LO2 cells at 50 uM after 72 hrs by MTT assay; type: cell-based; settings: l02, 72 h
HepG2 [7] = experiment: Antiinvasive activity in CXCL12-induced human HepG2 cells at 50 uM after 8 hrs by in vitro migration assay
[8] = biological target: T1, Nuclear factor NF-kappa-B complex (Homo sapiens); experiment: Inhibition of NF-kappaB in human HepG2 cell extract assessed as reduction in Bcl-2 expression at 50 uM after 12 to 48 hrs by Western blotting; type: cell-based; method in brief: as §2
[9] = biological target: T1, Nuclear factor NF-kappa-B complex (Homo sapiens); experiment: Inhibition of NF-kappaB in human HepG2 cell extract assessed as reduction in MMP12 expression at indicated concentrations by Western blotting
HepG2 [10] = experiment: Induction of apoptosis in human HepG2 cells assessed as PARP cleavage after 12 to 48 hrs by MTT assay; type: functional, cell-based; settings: in the assay text read “by Western blotting” for “by MTT assay”
Method in brief: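 HepG2 cells treated with compound over a time course. Whole-cell extract (30 µg protein) resolved on 10% SDS–PAGE; membrane cut by molecular weight, probed for PARP, then probed for β-actin on the same blots as loading control.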

Huh-7 = experiment: Cytotoxicity against human HuH7 cells by MTT assay; type: functional, cell-based
HepG2 [11] = experiment: Antiinvasive activity in CXCL12-induced human HepG2 cells at 50 uM after 8 hrs by matrigel invasion assay
HepG2 [12] = experiment: Cytotoxicity against human HepG2 cells at 5 to 15 uM by MTT assay; type: functional, cell-based; settings: TDE = time-dependent effect; method in brief: as §1

SMILES: CN(C)C(=S)SCc1cc(=O)oc2ccc(F)cc12
IC50 (HepG2 [1]): 58.6 µM

SMILES: Cc1cc(C)c2c(CSC(=S)N(C)C)cc(=O)oc2c1
IC50 (HepG2 [1]): 62.8 µM

SMILES: CCOC(=O)Nc1ccc2c(CSC(=S)N(C)C)cc(=O)oc2c1
IC50 (HepG2 [1]): 66.3 µM

SMILES: O=c1cc(CSC(=S)N2CCCC2)c2cc(F)ccc2o1
IC50 (HepG2 [1]): 66.7 µM

SMILES: COc1ccc2c(CSC(=S)N3CCCC3)cc(=O)oc2c1
IC50 (HepG2 [1]): 61.5 µM

SMILES: CN(C)C(=S)SCc1cc(=O)oc2c1ccc1ccccc12
IC50 (HepG2 [1]): 63.9 µM

SMILES: COc1ccc2oc(=O)cc(CSC(=S)N(C)C)c2c1
IC50 (HepG2 [1]): 60.4 µM

SMILES: O=c1cc(CSC(=S)N2CCCC2)c2ccc3ccccc3c2o1
IC50 (HepG2 [1]): 62.1 µM

SMILES: COc1ccc2oc(=O)cc(CSC(=S)N3CCCC3)c2c1
IC50 (HepG2 [1]): 53.5 µM

Activity [2]: Active
Activity [3]: tde
Activity [4]: Active
Activity [8]: Active
Activity [9]: Active
SMILES: CCOC(=O)Nc1ccc2c(CSC(=S)N3CCCC3)cc(=O)oc2c1
Activity (PLC-PRF-5): Dose-dependent effect
Activity [5]: Active
Activity (HepG2 [1]): Dose-dependent effect
IC50 (HepG2 [1]): 14.8 µM
Activity [6]: Non-toxic
Activity (HepG2 [7]): Active
Activity (HepG2 [10]): Active
Activity (Huh-7): Dose-dependent effect
Activity (HepG2 [11]): Active
Activity (HepG2 [12]): tde

SMILES: O=c1cc(CSC(=S)N2CCCC2)c2ccc(Cl)cc2o1
IC50 (HepG2 [1]): 60.8 µM

SMILES: O=c1cc(CSC(=S)N2CCCC2)c2ccc(F)cc2o1
IC50 (HepG2 [1]): 62.5 µM

SMILES: COC(=O)Nc1ccc2c(CSC(=S)N(C)C)cc(=O)oc2c1
IC50 (HepG2 [1]): 61.4 µM

SMILES: Cc1ccc2oc(=O)cc(CSC(=S)N(C)C)c2c1
IC50 (HepG2 [1]): 65.5 µM
